High-throughput results from PubChem.
In the library only some 1.9% were active in any assay of this set; here they are far more common.
SUMO1 PPI mod – alters human SUMO1 binding to SIM partners | SUMO1 binding to a labelled peptide, TR-FRET, 1 h | inhibition, % at 20 µM | 360,000 tested, 0.33% active | AID 602429; in the data active = inhibition above about 37%
CSN inh – blocks human CSN-mediated cullin deneddylation; AID 651999; Purified CSN, SCF-Nedd8-OG deneddylation, fluorescence polarization; inhibition, % at 12.5 µM; Q92905; 360,000 tested, 0.38% active;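 active = pattern-corrected inhibition above about 35%, with an unprinted fluorescence ratio check between 0.5 and 1.5, limit read from the data, passing the limit was not always enough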;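 note: 0% = enzyme with substrate and 100% = substrate without enzyme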
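Assay system: HEK293T-derived human Csn5 enzyme; quantity: 0.24 nM enzyme; medium: Tris/NaCl/DTT buffer, pH 7.5; also added: substrate SCFSkp2-Nedd8OG, 10 nM; doses: 12.5 µM compound; schedule: 90 min reaction at room temperature; signal: FP; read-out: % inhibition of substrate cleavage by Csn5; benchmarks: substrate-only high control, full reaction low control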
Scp-1 inhibitor – inhibitors of human Scp-1 phosphatase; Q9GZU7; Recombinant Scp1, phosphopeptide, malachite green phosphate absorbance; inhibition, % at 20 µM; 340,000 tested, 0.88% active;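 active = inhibition above about 50% at 20 µM, limit read from the data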;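 note: plate controls were DMSO wells with enzyme for no effect and wells lacking enzyme for full effect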
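Test system: SCP-1 phosphatase catalytic domain, residues 76-261; measured by: colorimetric phosphate reagent with accelerator and stabiliser, absorbance at 630 nm; timing: enzyme reaction 45 min at room temperature, colour 5 min, stabilisation 30 min; also added: Phosphorylated 17-residue peptide substrate; compound dosing: one concentration, 20 µM, with 1.0% DMSO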
STEP inh – blocks human striatal-enriched tyrosine phosphatase. recombinant STEP, OMFP fluorogenic substrate, fluorescence. inhibition, % at 20 µM. 360,000 tested, 0.25% active. P54829. AID 588621;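 active = inhibition at 20 µM, scaled per plate between control wells, above about 37%, limit read from the data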;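 note: 0% = DMSO with enzyme and substrate and 100% = substrate only without enzyme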
Target sequence (P54829 whole entry, looked up): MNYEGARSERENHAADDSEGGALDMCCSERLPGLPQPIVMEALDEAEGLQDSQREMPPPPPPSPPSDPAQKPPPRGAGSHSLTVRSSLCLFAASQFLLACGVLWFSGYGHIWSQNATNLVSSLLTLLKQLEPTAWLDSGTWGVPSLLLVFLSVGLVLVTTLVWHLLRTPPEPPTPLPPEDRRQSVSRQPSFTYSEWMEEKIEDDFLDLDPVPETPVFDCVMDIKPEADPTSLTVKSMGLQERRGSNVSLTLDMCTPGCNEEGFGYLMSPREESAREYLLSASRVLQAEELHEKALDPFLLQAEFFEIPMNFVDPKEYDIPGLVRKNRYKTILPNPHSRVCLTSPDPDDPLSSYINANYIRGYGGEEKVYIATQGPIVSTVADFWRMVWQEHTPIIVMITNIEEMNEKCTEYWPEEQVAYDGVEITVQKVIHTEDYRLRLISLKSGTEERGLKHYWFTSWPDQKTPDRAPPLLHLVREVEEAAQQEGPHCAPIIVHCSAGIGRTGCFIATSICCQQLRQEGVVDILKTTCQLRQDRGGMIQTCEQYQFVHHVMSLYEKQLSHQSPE
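System: STEP phosphatase, cell-free reaction; Buffer or medium: Bis-Tris pH 6.0 buffer with DTT, detergent; Incubation: 20 min at room temperature, dark; Measured by: fluorescence, 480/540 nm.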
DNMT1 inh – DNMT1 (human) enzyme inhibition. inhibition (reported as % activation of signal), % at 10 µM. DNMT1 molecular beacon, Hinp1I cleavage, fluorescence. AID 588458. 360,000 tested, 0.83% active. P26358; in the data active = inhibition above about 50%
LMPTP block – blocks human LMPTP phosphatase; 360,000 tested, 0.22% active; P24666; inhibition, % at 20 µM; recombinant LMPTP-A, OMFP fluorogenic substrate, fluorescence intensity;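 active = compounds that cut the enzyme signal by at least half of the control window in the single-dose screen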;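 note: plate controls were DMSO wells with enzyme plus substrate for no effect and substrate without enzyme for full effect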
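material = LMPTP-A | quantity = 0.625 nM enzyme | reagent = OMFP substrate, 400 µM final | buffer or medium = Bis-Tris pH 6.0, DTT, detergent | detection = endpoint fluorescence intensity from OMFP dephosphorylation | dosing = single 20 µM dose | read-out basis = % inhibition relative to no-enzyme and uninhibited control wells | control set = no-enzyme and uninhibited controls | timing = 50 min at room temperature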
DNMT1 interf DR – counter-screen for DNMT1 inhibitors: spectral interference, dose response. molecular beacon fluorescence. 200 tested, under 10 active. shares compounds with DNMT1 inh. AID 602382. IC50, µM; call rule not given here
DNMT1 confirm – DNMT1 inhibition confirmation, single concentration | inhibition, % at 10 µM | 2,300 tested, 8% active | shares compounds with DNMT1 inh | DNMT1 molecular beacon HinP1I cleavage, fluorescence;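 active = average inhibition of at least 30% in the single-concentration confirmation test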
Beacon interf – shows spectral interference in the DNMT1 beacon assay. activation (fluorescence interference), % at 10 µM. DNMT1 molecular beacon spectral interference counterscreen, fluorescence 485/520. 2,300 tested, 1% active. shares compounds with DNMT1 inh. AID 602387;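 active = activation of at least 30% at 10 µM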;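 note: DNMT1 catalytic domain with a HinP1I cleavage step and a FAM/dabcyl DNA beacon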
Active calls of the source: *; . = no result shown.

SMILES | SUMO1 PPI mod | CSN inh | Scp-1 inhibitor | STEP inh | DNMT1 inh | LMPTP block | DNMT1 confirm | Beacon interf | others
O=[N+]([O-])c1ccc(C(=S)N2CCC(Cc3ccccc3)CC2)cc1 | -10 | -21 | -11 | -3 | -1 | 0 | . | .
Cc1ccc(S(=O)(=O)c2c(N)n(CCCO)c3nc4ccccc4nc23)cc1 | 45* | 41* | 0 | -4 | 70* | 4 | 3 | 5
Cc1c(C(=O)Nc2ccccn2)sc2nc3n(c(=O)c12)CCC3 | 7 | 2 | 1 | 0 | 2 | -1 | . | .
Cc1c(C(=O)NCc2ccc3c(c2)OCCO3)sc(=O)n1Cc1ccc(S(=O)(=O)N(C)C)cc1 | 1 | -3 | . | 0 | -3 | -1 | . | .
O=C(COC(=O)Cc1ccc(S(=O)(=O)N2CCOCC2)s1)Nc1ccc([N+](=O)[O-])cc1 | -22 | -3 | 29 | 3 | 6 | 2 | . | .
CC(C)c1ccc(N(CC(=O)NCc2ccco2)C(=O)CCC(=O)Nc2nccs2)cc1 | 5 | 1 | -1 | 1 | 0 | -1 | . | .
COc1ccc2ccccc2c1C(O)c1nccn1C (stereo not drawn) | -19 | -68 | -14 | -20 | 62* | -1 | 0 | 2
CCOc1ccc(NC(=O)CN(C)C(=O)C2CCCO2)cc1OCC (stereo not drawn) | 2 | -3 | -7 | 0 | 0 | 0 | . | .
CC(C)NC(=O)C1CC(=O)N(c2ccc(F)c(Cl)c2)C1 (stereo not drawn) | -2 | 4 | -2 | -1 | 0 | -1 | . | .
O=C(CN1C(=O)S/C(=C\c2ccc(-c3cc(C(=O)O)ccc3Cl)o2)C1=O)Nc1ccc2c(c1)OCO2 | 114* | 18 | . | 90* | 97* | 74* | 22 | -13 | DNMT1 interf DR=>99
Cc1ccc(C)c(Cn2nnc3c(=O)[nH]c(C(=O)NCc4ccco4)nc32)c1 | 8 | 10 | -2 | 2 | 52* | 0 | 11 | 3
COc1ccc(C)cc1NC(=O)c1cccc(C(=O)Nc2cc(C)ccc2OC)c1 | 9 | 3 | -11 | -2 | -2 | 2 | . | .
CCCCCNC(=O)C1CC(=O)OC12CCCCC2 (stereo not drawn) | 0 | 1 | -1 | -2 | 2 | -1 | . | .
CCCCn1c(-c2ccc(Cl)c(Cl)c2)nc2cc3[nH]c(=O)c(C(C)C)nc3cc21 | 7 | 4 | 5 | 3 | 53* | 2 | -1 | -3
O=C1NC(=O)C2(N1)C(=O)c1cccc3cccc2c13 (stereo not drawn) | -16 | -72 | . | -1 | 92* | -3 | 49* | 70*
Oc1cccc2cc3cccc(O)c3c(O)c12 | 11 | -32 | 2 | 2 | 87* | 23 | 77* | -4 | DNMT1 interf DR=>99
COc1ccc(C(=O)OC(C)C(=O)NC2CCCCC2C)cc1S(=O)(=O)N1CCOCC1 (stereo not drawn) | -2 | -2 | -10 | -3 | -2 | -1 | . | .
COc1ccc2cc(OCC(=O)NNC(=O)Nc3ccc(C(C)=O)cc3)ccc2c1 | -18 | 4 | 0 | 6 | 72* | 23 | 6 | -3
Cc1cc(C)cc(NC(=O)Cn2nnc(C(=O)NCCc3ccccc3)c2N)c1 | 6 | 37* | -1 | 0 | 67* | 41 | 1 | -1
C(=N\C(/N=C/c1ccco1)c1ccco1)/c1ccco1 | 14 | 25 | 3 | 0 | 71* | 1 | 1 | 1
Cc1ccc(NC(=O)CN2C(=O)S/C(=C\c3cccn3-c3cccc(C(=O)O)c3)C2=O)c(C)c1 | 9 | 24 | 84* | 71* | 85* | 48 | 69* | -5 | DNMT1 interf DR=>99
Cc1c(NS(=O)(=O)c2cc(C(=O)O)ccc2Cl)c(=O)n(-c2ccccc2)n1C | -1 | 4 | 4 | -1 | 4 | -1 | . | .
COc1ccc(S(=O)(=O)N2CCOCC2)cc1NC(=O)c1cc(C)oc1C | 0 | -2 | -7 | -1 | 65* | 0 | 4 | -1
Cc1ccc(CSc2nnc3ccc(-c4ccncc4)nn23)cc1 | -25 | 0 | -7 | 1 | -2 | -1 | . | .
N=c1ncn(C2OC(CO)C(O)C2O)c2nc(Br)[nH]c12 (stereo not drawn) | 6 | -3 | . | -4 | 3 | -1 | . | .
CCOC(=O)CN1C(=O)C(O)(CC(=O)c2cccc(OC)c2)c2ccccc21 (stereo not drawn) | -8 | 2 | -9 | -3 | 0 | -1 | . | .
Cc1ccc(-n2nc3ccc(NC(=O)/C=C/c4ccco4)cc3n2)cc1 | 6 | 22 | 38 | 7 | 104* | 8 | 18 | 4
NC(=O)CC[C@@H]1NC(=O)[C@H](CO)NC(=O)c2cc([N+](=O)[O-])cc(I)c2NCCCC[C@@H](C(N)=O)NC(=O)[C@H](Cc2ccc(O)cc2)NC1=O | . | . | -3 | . | . | . | . | .
